Experiment [1] can be described thus: Inhibition of IL-6-induced cell adhesion in human U937 cells assessed as reduction in cell adhesion to HT-29 cells at 1 uM relative to control. The class given is functional. To be noted: U-937.
Experiment [2] in a line: Inhibition of TNF-alpha-induced cell adhesion in human U937 cells assessed as reduction in cell adhesion to HT-29 cells at 1 uM relative to control. The class given is functional. To be noted: U-937.
Experiment [3] can be described thus: Inhibition of TNF-alpha-induced cell adhesion in human U937 cells assessed as reduction in cell adhesion to HT-29 cells at 1000 uM relative to control. The class given is functional. To be noted: U-937.
Experiment [4] is described as follows: Inhibition of IL-6-induced cell adhesion in human U937 cells assessed as reduction in cell adhesion to HT-29 cells at 1000 uM relative to control. As to conditions: U-937. Type of experiment: functional.
For experiment [5], the system named is Rattus norvegicus. Nature of the experiment: Anti-colitis activity against TNBS-induced rat model of colitis assessed as increase in colon length at 300 mg/kg, po administered for 5 days and measured on day 5. Type of experiment: functional, organism-based. As to conditions: time 5.0 day. In outline:
(§1)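 Rat colitis induced by rectal TNBS. Test agents given orally once daily for 5 days. Read-outs are body weight, colon appearance (congestion, adhesion), and colon tissue weight/length. MPO in colon tissue was measured with an MPO assay kit. Groups were compared against mock control and vehicle-treated TNBS animals, with P < 0.05 taken as significant.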

Experiment [6] deals with Rattus norvegicus. Nature of the experiment: Anti-colitis activity against TNBS-induced rat model of colitis assessed as increase in body weight at 300 mg/kg, po administered for 5 days and measured on day 5. Type of experiment: functional, organism-based. As to conditions: time 5.0 day. In outline: as §1
In experiment [7] the test system is Rattus norvegicus. Nature of the experiment: Anti-colitis activity against TNBS-induced rat model of colitis assessed as increase in colon weight at 300 mg/kg, po administered for 5 days and measured on day 5. The class given is functional, organism-based. As to conditions: time 5.0 day. The essentials: as §1
Experiment [8] concerns Rattus norvegicus. Nature of the experiment: Anti-colitis activity against TNBS-induced rat model of colitis assessed as decrease in congestion at 300 mg/kg, po administered for 5 days and measured on day 5. Type of experiment: functional, organism-based. To be noted: time 5.0 day. In outline: as §1
The subject of experiment [9] is Rattus norvegicus. Nature of the experiment: Anti-colitis activity against TNBS-induced rat model of colitis assessed as decrease in adhesion at 300 mg/kg, po administered for 5 days and measured on day 5. As to conditions: time 5.0 day. Type of experiment: functional, organism-based. The essentials:
as §1

In experiment [10] the test system is Rattus norvegicus. Nature of the experiment: Anti-colitis activity against TNBS-induced rat model of colitis assessed as decrease in MPO level in colon at 300 mg/kg, po administered for 5 days and measured on day 5. Type of experiment: functional, organism-based. To be noted: time 5.0 day. In outline:
as §1

The subject of experiment [11] is Rattus norvegicus. The experiment in a line: Anti-colitis activity against TNBS-induced rat model of colitis assessed as decrease in adhesion at 1 mg/kg, po administered for 5 days and measured on day 5. Type of experiment: functional, organism-based. As to conditions: time 5.0 day. The essentials: as §1
Experiment [12] has as its system Rattus norvegicus. The experiment in a line: Anti-colitis activity against TNBS-induced rat model of colitis assessed as decrease in congestion at 1 mg/kg, po administered for 5 days and measured on day 5. Type of experiment: functional, organism-based. To be noted: time 5.0 day. In outline:
as §1

The test system of experiment [13] is Rattus norvegicus. Nature of the experiment: Anti-colitis activity against TNBS-induced rat model of colitis assessed as increase in body weight at 1 mg/kg, po administered for 5 days and measured on day 5. To be noted: time 5.0 day.
Experiment [14] concerns Rattus norvegicus. The experiment in a line: Anti-colitis activity against TNBS-induced rat model of colitis assessed as increase in colon weight at 1 mg/kg, po administered for 5 days and measured on day 5. The class given is functional, organism-based. As to conditions: time 5.0 day. The essentials:
as §1

For experiment [15], the system named is Rattus norvegicus. The experiment in a line: Anti-colitis activity against TNBS-induced rat model of colitis assessed as decrease in MPO level in colon at 1 mg/kg, po administered for 5 days and measured on day 5. Type of experiment: functional, organism-based. As to conditions: time 5.0 day. In outline: as §1
Experiment [16] has as its system Rattus norvegicus. The experiment in a line: Anti-colitis activity against TNBS-induced rat model of colitis assessed as increase in body weight at 1 mg/kg, po administered for 5 days and measured on day 5. Type of experiment: functional, organism-based. As to conditions: time 5.0 day. The essentials:
as §1

For experiment [17], the system named is Rattus norvegicus. Nature of the experiment: Anti-colitis activity against TNBS-induced rat model of colitis assessed as increase in colon length at 1 to 10 mg/kg, po administered for 5 days and measured on day 5. Type of experiment: functional, organism-based. To be noted: dose 1-10 mg/kg, time 5.0 day. In outline:
as §1

Experiment [18] deals with Rattus norvegicus. The experiment in a line: Anti-colitis activity against TNBS-induced rat model of colitis assessed as decrease in adhesion at 1 to 10 mg/kg, po administered for 5 days and measured on day 5. As to conditions: dose 1-10 mg/kg, time 5.0 day. The class given is functional, organism-based. The essentials: as §1
The subject of experiment [19] is Rattus norvegicus. The experiment in a line: Anti-colitis activity against TNBS-induced rat model of colitis assessed as decrease in congestion at 1 to 10 mg/kg, po administered for 5 days and measured on day 5. As to conditions: dose 1-10 mg/kg, time 5.0 day. Type of experiment: functional, organism-based. The essentials: as §1
In experiment [20] the test system is Rattus norvegicus. Nature of the experiment: Anti-colitis activity against TNBS-induced rat model of colitis assessed as increase in colon weight at 1 to 10 mg/kg, po administered for 5 days and measured on day 5. The class given is functional, organism-based. As to conditions: dose 1-10 mg/kg, time 5.0 day. In outline:
as §1

The subject of experiment [21] is Rattus norvegicus. Nature of the experiment: Anti-colitis activity against TNBS-induced rat model of colitis assessed as decrease in MPO level in colon at 1 to 10 mg/kg, po administered for 5 days and measured on day 5. As to conditions: dose 1-10 mg/kg, time 5.0 day. The class given is functional, organism-based. The essentials:
as §1

For experiment [22], the system named is Rattus norvegicus. Nature of the experiment: Anti-colitis activity against TNBS-induced rat model of colitis assessed as increase in body weight administered po for 5 days and measured on day 5. To be noted: dose 1-10 mg/kg, time 5.0 day. Type of experiment: functional, organism-based. In outline: as §1

Activity calls are given as the source filed them. The rule behind the calls is not given here.

Usually inhibition stands for the share of the control response that was lost under treatment. Regarding `C=CCC(=O)Nc1nc(C)c(O)c(C)c1C`, the values for the inhibition at 1 µM in experiment [1] and in [2] were 21.3% and 31.9%, respectively.

Consider `Cc1nc(NC(=O)C2CCCCC2)c(C)c(C)c1O`, for which, in [1], the inhibition at 1 µM stood at 56.7%.

For the compound `Nc1ccc(O)c(C(=O)O)c1` [MESALAMINE], the inhibition at 1000 µM in [3] worked out at 9.9%; in [4] it was 1.7%.

Regarding `CCCC(=O)Nc1nc(C)c(O)c(C)c1C`, the inhibition at 1 µM is 17.5% in [1] and 10% in [2].

With `O=C(O)c1cc(/N=N/c2ccc(S(=O)(=O)Nc3ccccn3)cc2)ccc1O`, the result in the experiment with Rattus norvegicus [5], in the experiment with Rattus norvegicus [6], in the experiment on Rattus norvegicus [7], in the experiment with Rattus norvegicus [8], with Rattus norvegicus [9] and with Rattus norvegicus [10] was Active.

With `Cc1nc(NC(=O)CC(C)C)c(C)c(C)c1O`, the inhibition at 1 µM in experiment [1] is 48%; in experiment [2], 52.3%.

`Cc1nc(NC(=O)COc2ccccc2)c(C)c(C)c1O`: the inhibition at 1 µM in experiment [1] was 11.4%; in [2], 10.8%.

Take `Cc1nc(NC(=O)CCc2ccccc2F)c(C)c(C)c1O`: the results for the inhibition at 1 µM in experiment [1] and in experiment [2] were 18% and 13.9%, respectively.

On to `Cc1ccccc1CCC(=O)Nc1nc(C)c(O)c(C)c1C`, for which the inhibition at 1 µM came out at 12.9% in experiment [1] and 20.2% in experiment [2].

Consider `Cc1nc(NC(=O)CCc2ccccc2)c(C)c(C)c1O`, for which the inhibition at 1 µM in experiment [1] came out at 69.6%. Also, the result in the experiment with Rattus norvegicus [11], in the experiment with Rattus norvegicus [12], in the experiment on Rattus norvegicus [13], in the experiment on Rattus norvegicus [14], in the experiment on Rattus norvegicus [15] and in the experiment on Rattus norvegicus [16] was Active.

For the compound `CC(=O)Nc1nc(C)c(O)c(C)c1C`, the inhibition at 1 µM was 47.2% in [1] and 56% in [2]. Also, the result in the experiment on Rattus norvegicus [17], in the experiment on Rattus norvegicus [18], in the experiment with Rattus norvegicus [19], with Rattus norvegicus [20] and with Rattus norvegicus [21] was Active. Also, the Activity entry in the experiment on Rattus norvegicus [22] is “Dose-Dependent Effect”.

`CCCCCCCCCCCC(=O)Nc1nc(C)c(O)c(C)c1C`: the inhibition at 1 µM in experiment [1] came out at 44.3%.

For `C[C@@H]1CCN(C(=O)CC#N)C[C@@H]1N(C)c1ncnc2[nH]ccc12` [TOFACITINIB], the inhibition at 1 µM was found to be 58.6% in [1] and 49.1% in experiment [2].

For the compound `Cc1nc(NC(=O)C(C)C)c(C)c(C)c1O`, the inhibition at 1 µM in experiment [1] stood at 53.9%; in experiment [2], 64.2%.

In the case of `Cc1nc(NC(=O)CCc2ccc(Cl)cc2)c(C)c(C)c1O`, the inhibition at 1 µM in [1] stood at 20.8%; in experiment [2], 30.6%.

Turning to `Cc1nc(NC(=O)CC(C)CC(C)(C)C)c(C)c(C)c1O` (stereo not drawn), in experiment [1], the inhibition at 1 µM was found to be 46.3%.

Turning to `Cc1nc(NC(=O)CCc2ccccc2Br)c(C)c(C)c1O`, the results for the inhibition at 1 µM in [1] and in [2] were 22% and 35.3%, respectively.

Take `CCCCCCCCCCCCCCCC(=O)Nc1nc(C)c(O)c(C)c1C`: the inhibition at 1 µM in [1] was 17.4%; in experiment [2], 31.7%.

Take `CC(=O)OCC(=O)Nc1nc(C)c(O)c(C)c1C`: the inhibition at 1 µM in experiment [1] is 9.7%; in experiment [2], 6.8%.

With `Cc1nc(NC(=O)C(Cl)Cl)c(C)c(C)c1O`, the inhibition at 1 µM in [1] is 52.7%.

As to `Cc1nc(NC(=O)C(C)(C)C)c(C)c(C)c1O`, the inhibition at 1 µM in [1] was 21.1%.

With `Cc1nc(NC(=O)CCCCl)c(C)c(C)c1O`, in experiment [1], the inhibition at 1 µM came out at 17.8%.

As to `CCCCCCCC(=O)Nc1nc(C)c(O)c(C)c1C`, the inhibition at 1 µM in experiment [1] came to 54.8%; in [2], 61.5%.

On to `Cc1nc(NC(=O)CCc2ccc(Cl)cc2Cl)c(C)c(C)c1O`, for which the results for the inhibition at 1 µM in [1] and in experiment [2] were 35.9% and 41.5%, respectively.

As to `Cc1nc(NC(=O)Cc2ccc(F)cc2)c(C)c(C)c1O`, the figures for the inhibition at 1 µM in experiment [1] and in experiment [2] were 18.1% and 7.2%, respectively.

For the compound `Cc1nc(NC(=O)Cc2ccccc2)c(C)c(C)c1O`, the inhibition at 1 µM in experiment [1] worked out at 50.2%; in experiment [2] it was 56.6%.

Regarding `Cc1nc(NC(=O)C2CCCC2)c(C)c(C)c1O`, the inhibition at 1 µM in experiment [1] came out at 34.8%.

On to `Cc1nc(NC(=O)C(Cl)c2ccccc2)c(C)c(C)c1O` (stereo not drawn), for which the inhibition at 1 µM in experiment [1] was found to be 22.5%; in [2] it was 36.6%.

For the compound `Cc1nc(NC(=O)Cc2cccc(Br)c2)c(C)c(C)c1O`, the inhibition at 1 µM in experiment [1] was 9.2%; in experiment [2], 6.2%.

As to `Cc1nc(NC(=O)/C=C/c2ccccc2)c(C)c(C)c1O`, the figures for the inhibition at 1 µM in [1] and in experiment [2] were 14.2% and 25.2%, respectively.

The record behind these values is ChEMBL document CHEMBL4819105, “Synthesis and activity of N-(5-hydroxy-3,4,6-trimethylpyridin-2-yl)acetamide analogues as anticolitis agents via dual inhibition of TNF-α- and IL-6-induced cell adhesions” (2021).
